Data: ChEMBL document CHEMBL4184290, “Design, synthesis, and discovery of 5-((1,3-diphenyl-1H-pyrazol-4-yl)methylene)pyrimidine-2,4,6(1H,3H,5H)-triones and related derivatives as novel inhibitors of mPGES-1” (Bioorg Med Chem Lett, 2018)

Experiments:
COX1/COX2 = experiment: Inhibition of ovine COX1/human COX2 assessed as reduction in PGF2alpha production at 100 uM preincubated for 10 mins followed by arachidonic acid substrate addition measured after 2 mins by colorimetric assay relative to control; settings: sheep (COX1) / human (COX2), ovine COX1/human COX2 enzyme, probe arachidonic acid
Prostaglandin E synthase = target: T1, Prostaglandin E synthase (Homo sapiens, UniProt O14684); experiment: Inhibition of human mPGES1 expressed in 293 cell microsomes preincubated for 15 mins followed by PGH2 substrate addition measured after 3 secs by enzyme immunoassay
T1 sequence (O14684 whole entry): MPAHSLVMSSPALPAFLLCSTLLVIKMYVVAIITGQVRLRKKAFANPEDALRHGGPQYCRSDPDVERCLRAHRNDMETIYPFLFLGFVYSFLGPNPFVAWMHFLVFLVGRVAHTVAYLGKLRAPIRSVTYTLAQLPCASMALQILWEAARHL
Procedure, shortened: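 Compounds were first screened against human mPGES-1 at 10 μM, and IC50 values were determined only for those giving ≥70% inhibition. Protein preparation and assay followed earlier reports. Values are means ± SD of single determinations run in triplicate.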

[1] = target: T2, Prostaglandin E synthase (Homo sapiens) (UniProt O14684); experiment: Inhibition of human mPGES1 expressed in 293 cell microsomes at 10 uM preincubated for 15 mins followed by PGH2 substrate addition measured after 3 secs by enzyme immunoassay relative to control
T2 sequence (whole entry): T1 sequence (O14684 whole entry)
Procedure, shortened: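 Single-point screen at 10 μM against human mPGES-1, reported as % inhibition. Only compounds reaching the ≥70% cutoff went on to IC50 determination. Data are means ± SD from triplicate determinations.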

CCCCCCOc1ccc(-c2nn(-c3ccc(Cl)cc3)cc2/C=C(\C#N)C(=O)O)cc1
inhibition at 2 min, 100 µM (COX1/COX2): 19% | IC50 (Prostaglandin E synthase): 83 nM | inhibition [1]: > 70%

CCCCCCOc1ccc(-c2nn(-c3ccc(Cl)cc3)cc2C=C2C(=O)NC(=S)NC2=O)cc1
inhibition at 2 min, 100 µM (COX1/COX2): 0.7% | inhibition [1]: > 70%

O=C1NC(=O)C(=Cc2cn(-c3ccc(Cl)cc3)nc2-c2ccccc2)C(=O)N1
IC50 (Prostaglandin E synthase): 337 nM | inhibition [1]: > 70%

O=C1NC(=S)NC(=O)C1=Cc1cn(-c2ccc(Cl)cc2)nc1-c1ccc(OCc2ccccc2)cc1
IC50 (Prostaglandin E synthase): 797 nM | inhibition [1]: > 70%

CCCCCCOc1ccc(-c2nn(-c3ccc(Cl)cc3)cc2/C=C(\C#N)C(N)=O)cc1
inhibition [1]: 14%

CCCCOc1ccc(-c2nn(-c3ccc(Cl)cc3)cc2C=C2C(=O)NC(=S)NC2=O)cc1
inhibition at 2 min, 100 µM (COX1/COX2): 4.4% | inhibition [1]: > 70%

CCCCCCOc1ccc(-c2nn(-c3ccc(Cl)cc3)cc2/C=C2/SC(=O)N(CC(=O)O)C2=O)cc1
inhibition at 2 min, 100 µM (COX1/COX2): 1.2% | IC50 (Prostaglandin E synthase): 36 nM | inhibition [1]: > 70%

CCCCCCOc1ccc(-c2nn(-c3ccc(Cl)cc3)cc2C=C(C#N)C#N)cc1
inhibition [1]: 64%

CCCCCCCCOc1ccc(-c2nn(-c3ccc(Cl)cc3)cc2C=C2C(=O)NC(=O)NC2=O)cc1
inhibition [1]: > 70%

CCOc1ccc(-c2nn(-c3ccc(Cl)cc3)cc2/C=C2/SC(=O)N(CC(=O)O)C2=O)cc1
inhibition at 2 min, 100 µM (COX1/COX2): 6.8% | IC50 (Prostaglandin E synthase): 41 nM | inhibition [1]: > 70%

CCCCOc1ccc(-c2nn(-c3ccccc3)cc2C=C2C(=O)NC(=S)NC2=O)cc1
inhibition at 2 min, 100 µM (COX1/COX2): 16% | inhibition [1]: > 70%

CCCCOc1ccc(-c2nn(-c3ccccc3)cc2C=C2C(=O)NC(=O)NC2=O)cc1
inhibition [1]: > 70%

CCCCCCCCCCOc1ccc(-c2nn(-c3ccc(Cl)cc3)cc2C=C2C(=O)NC(=S)NC2=O)cc1
inhibition at 2 min, 100 µM (COX1/COX2): 11% | inhibition [1]: > 70%

CCCCCCCCOc1ccc(-c2nn(-c3ccc(Cl)cc3)cc2C=C2C(=O)NC(=S)NC2=O)cc1
inhibition at 2 min, 100 µM (COX1/COX2): 0% | inhibition [1]: > 70%

CCCCOc1ccc(-c2nn(-c3ccc(Cl)cc3)cc2C=C2C(=O)NC(=O)NC2=O)cc1
inhibition [1]: > 70%

CCOc1ccc(-c2nn(-c3ccc(Cl)cc3)cc2/C=C2/SC(=O)NC2=O)cc1
IC50 (Prostaglandin E synthase): 1590 nM | inhibition [1]: > 70%

O=C1NC(=S)NC(=O)C1=Cc1cn(-c2ccc(Cl)cc2)nc1-c1ccccc1
IC50 (Prostaglandin E synthase): 561 nM | inhibition [1]: > 70%

O=C1NC(=O)C(=Cc2cn(-c3ccc(Cl)cc3)nc2-c2ccc(OCc3ccccc3)cc2)C(=O)N1
IC50 (Prostaglandin E synthase): 598 nM | inhibition [1]: > 70%

CCOc1ccc(-c2nn(-c3ccc(Cl)cc3)cc2/C=C(\C#N)C(N)=O)cc1
inhibition [1]: 32%

CCCCCCCCCCOc1ccc(-c2nn(-c3ccc(Cl)cc3)cc2C=C2C(=O)NC(=O)NC2=O)cc1
inhibition [1]: > 70%

CCOc1ccc(-c2nn(-c3ccc(Cl)cc3)cc2/C=C(\C#N)C(=O)O)cc1
IC50 (Prostaglandin E synthase): 283 nM | inhibition [1]: > 70%

CCOc1ccc(-c2nn(-c3ccc(Cl)cc3)cc2/C=C2/SC(=S)NC2=O)cc1
IC50 (Prostaglandin E synthase): 1040 nM | inhibition [1]: > 70%

CCCCCCOc1ccc(-c2nn(-c3ccc(Cl)cc3)cc2/C=C2/SC(=O)NC2=O)cc1
IC50 (Prostaglandin E synthase): 1390 nM | inhibition [1]: > 70%

CCCCCCOc1ccc(-c2nn(-c3ccc(Cl)cc3)cc2/C=C2/SC(=S)NC2=O)cc1
IC50 (Prostaglandin E synthase): 1730 nM | inhibition [1]: > 70%

CCOc1ccc(-c2nn(-c3ccc(Cl)cc3)cc2C=C(C#N)C#N)cc1
inhibition [1]: 51%

CCCCCCOc1ccc(-c2nn(-c3ccc(Cl)cc3)cc2C=C2C(=O)NC(=O)NC2=O)cc1
inhibition [1]: > 70%

CCOc1ccc(-c2nn(-c3ccc(Cl)cc3)cc2C=C2C(=O)NC(=S)NC2=O)cc1
inhibition at 2 min, 100 µM (COX1/COX2): 1% | inhibition [1]: > 70%

CCOc1ccc(-c2nn(-c3ccc(Cl)cc3)cc2C=C2C(=O)NC(=O)NC2=O)cc1
inhibition [1]: > 70%
